The results in this text go back to ChEMBL document CHEMBL5661968, “Antitumor activity of ZSTK474, a new phosphatidylinositol 3-kinase inhibitor” (J Natl Cancer Inst, 2006).

Structures are written as SMILES. Active and inactive are the calls of the source. The calls are words filed in the database; no cut-off is given here.

The test system of experiment [1] is B16-F10. The experiment in a line: Antitumor activity against mouse B16-F10 cells implanted in BDF1 mouse assessed as tumor size relative to control (T/C) at 12 mg/kg, iv administered on day 0 measured after 14 days. To be noted: 336 h.
In experiment [2] the test system is B16-F10. Kind of experiment: Antitumor activity against mouse B16-F10 cells implanted in BDF1 mouse assessed as tumor growth inhibition at 50 mg/kg, po administered on day 0,3 and 7 measured after 14 days. The experiment is classed as functional. To be noted: B16-F10, 336 h, time 14 day, read-out: TGI. In short, it runs like this: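 Male BDF1 mice given 5 × 10^5 B16F10 melanoma cells subcutaneously; dosing began 7 days after inoculation (day 0) in random groups of seven. Tumours were measured by calipers, with TV = (L × W²)/2 and RTV = TVn/TV0. T/C% on day 14 = 100 × mean RTV treated / mean RTV control. Body weight was also recorded.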

The test system of experiment [3] is B16-F10. Kind of experiment: Antitumor activity against mouse B16-F10 cells implanted in BDF1 mouse assessed as tumor size relative to control (T/C) at 100 mg/kg, iv administered on day 0,3 and 7 measured after 14 days. The settings on record: 336 h.
Experiment [4] in a line: Growth inhibition of human HBC4 cells measured after 48 hrs by sulforhodamine B assay. The format is functional. In short, it runs like this: (§1)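 JFCR39 panel lines were grown in RPMI 1640 with 5% FBS, penicillin and streptomycin at 37 °C in 5% CO2. After 48 h of drug exposure, total cellular protein was measured by sulforhodamine B staining. GI50 was calculated by a previously described method.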

Experiment [5] can be described thus: Growth inhibition of human BSY1 cells measured after 48 hrs by sulforhodamine B assay. The settings on record: BSY-1. The experiment is classed as functional. The method in brief:
as §1

Experiment [6] in a line: Growth inhibition of human HBC5 cells measured after 48 hrs by sulforhodamine B assay. The format is functional. In short, it runs like this:
as §1

Experiment [7] relates to MDA-MB-231. The experiment in a line: Growth inhibition of human MDA-MB-231 cells measured after 48 hrs by sulforhodamine B assay. The format is functional. In short, it runs like this: as §1
For experiment [8], the system named is U-251. Kind of experiment: Growth inhibition of human U-251 cells measured after 48 hrs by sulforhodamine B assay. The experiment is classed as functional. The method in brief: as §1
Experiment [9] deals with SF-268. Kind of experiment: Growth inhibition of human SF-268 cells measured after 48 hrs by sulforhodamine B assay. The experiment is classed as functional. In short, it runs like this:
as §1

The subject of experiment [10] is SF-295. Kind of experiment: Growth inhibition of human SF-295 cells measured after 48 hrs by sulforhodamine B assay. The format is functional. In short, it runs like this: as §1
For experiment [11], the system named is SF-539. The experiment in a line: Growth inhibition of human SF-539 cells measured after 48 hrs by sulforhodamine B assay. The format is functional. The method in brief:
as §1

For experiment [12], the system named is SNB-75. Kind of experiment: Growth inhibition of human SNB-75 cells measured after 48 hrs by sulforhodamine B assay. The format is functional. The method in brief:
as §1

The subject of experiment [13] is SNB-78. Kind of experiment: Growth inhibition of human SNB-78 cells measured after 48 hrs by sulforhodamine B assay. The experiment is classed as functional. In short, it runs like this: as §1
The subject of experiment [14] is HCC 2998. Kind of experiment: Growth inhibition of human HCC 2998 cells measured after 48 hrs by sulforhodamine B assay. The format is functional. In short, it runs like this: as §1
Experiment [15] has as its system KM12. Kind of experiment: Growth inhibition of human KM12 cells measured after 48 hrs by sulforhodamine B assay. The experiment is classed as functional. The method in brief: as §1
Experiment [16] concerns HT-29. Kind of experiment: Growth inhibition of human HT-29 cells measured after 48 hrs by sulforhodamine B assay. The experiment is classed as functional. In short, it runs like this:
as §1

Experiment [17] deals with HCT-15. Kind of experiment: Growth inhibition of human HCT-15 cells measured after 48 hrs by sulforhodamine B assay. The experiment is classed as functional. In short, it runs like this:
as §1

Experiment [18] has as its system HCT-116. Kind of experiment: Growth inhibition of human HCT-116 cells measured after 48 hrs by sulforhodamine B assay. The format is functional. The method in brief: as §1
In experiment [19] the test system is NCI-H23. The experiment in a line: Growth inhibition of human NCI-H23 cells measured after 48 hrs by sulforhodamine B assay. The format is functional. The method in brief:
as §1

Experiment [20] relates to NCI-H226. The experiment in a line: Growth inhibition of human NCI-H226 cells measured after 48 hrs by sulforhodamine B assay. The format is functional. The method in brief:
as §1

For experiment [21], the system named is NCI-H522. Kind of experiment: Growth inhibition of human NCI-H522 cells measured after 48 hrs by sulforhodamine B assay. The experiment is classed as functional. In short, it runs like this: as §1
The subject of experiment [22] is NCI-H460. Kind of experiment: Growth inhibition of human NCI-H460 cells measured after 48 hrs by sulforhodamine B assay. The format is functional. In short, it runs like this:
as §1

Experiment [23] concerns A549. The experiment in a line: Growth inhibition of human A549 cells measured after 48 hrs by sulforhodamine B assay. The format is functional. In short, it runs like this:
as §1

Experiment [24] relates to DMS-273. Kind of experiment: Growth inhibition of human DMS-273 cells measured after 48 hrs by sulforhodamine B assay. The format is functional. In short, it runs like this:
as §1

Experiment [25] has as its system DMS-114. Kind of experiment: Growth inhibition of human DMS-114 cells measured after 48 hrs by sulforhodamine B assay. The experiment is classed as functional. In short, it runs like this:
as §1

Experiment [26] relates to LOX IMVI. The experiment in a line: Growth inhibition of human LOX IMVI cells measured after 48 hrs by sulforhodamine B assay. The format is functional. In short, it runs like this: as §1
In experiment [27] the test system is OVCAR-3. The experiment in a line: Growth inhibition of human OVCAR-3 cells measured after 48 hrs by sulforhodamine B assay. The format is functional. In short, it runs like this:
as §1

Experiment [28] relates to OVCAR-4. Kind of experiment: Growth inhibition of human OVCAR-4 cells measured after 48 hrs by sulforhodamine B assay. The experiment is classed as functional. The method in brief: as §1
Experiment [29] has as its system OVCAR-5. Kind of experiment: Growth inhibition of human OVCAR-5 cells measured after 48 hrs by sulforhodamine B assay. The experiment is classed as functional. The method in brief: as §1
Experiment [30] deals with OVCAR-8. Kind of experiment: Growth inhibition of human OVCAR-8 cells measured after 48 hrs by sulforhodamine B assay. The format is functional. The method in brief:
as §1

Experiment [31] has as its system SK-OV-3. The experiment in a line: Growth inhibition of human SK-OV-3 cells measured after 48 hrs by sulforhodamine B assay. The format is functional. The method in brief: as §1
In experiment [32] the test system is RXF 631. The experiment in a line: Growth inhibition of human RXF 631 cells measured after 48 hrs by sulforhodamine B assay. The experiment is classed as functional. In short, it runs like this:
as §1

Experiment [33] relates to ACHN. The experiment in a line: Growth inhibition of human ACHN cells measured after 48 hrs by sulforhodamine B assay. The experiment is classed as functional. In short, it runs like this:
as §1

Experiment [34] has as its system St-4. The experiment in a line: Growth inhibition of human St-4 cells measured after 48 hrs by sulforhodamine B assay. The format is functional. In short, it runs like this:
as §1

Experiment [35] relates to MKN-1. Kind of experiment: Growth inhibition of human MKN-1 cells measured after 48 hrs by sulforhodamine B assay. The format is functional. The method in brief:
as §1

The test system of experiment [36] is MKN-7. The experiment in a line: Growth inhibition of human MKN-7 cells measured after 48 hrs by sulforhodamine B assay. The format is functional. In short, it runs like this: as §1
Experiment [37] deals with MKN-28. Kind of experiment: Growth inhibition of human MKN-28 cells measured after 48 hrs by sulforhodamine B assay. The experiment is classed as functional. In short, it runs like this:
as §1

Experiment [38] relates to MKN-45. Kind of experiment: Growth inhibition of human MKN-45 cells measured after 48 hrs by sulforhodamine B assay. The experiment is classed as functional. The method in brief: as §1
Experiment [39] has as its system MKN-74. The experiment in a line: Growth inhibition of human MKN74 cells measured after 48 hrs by sulforhodamine B assay. The format is functional. The method in brief: as §1
For experiment [40], the system named is DU-145. The experiment in a line: Growth inhibition of human DU-145 cells measured after 48 hrs by sulforhodamine B assay. The format is functional. The method in brief:
as §1

Experiment [41] relates to PC-3. Kind of experiment: Growth inhibition of human PC-3 cells measured after 48 hrs by sulforhodamine B assay. The format is functional. The method in brief: as §1
The nature of experiment [42]: Inhibition of PI3K in human A549 cell lysate preincubated with compound for 5 mins followed by [gamma-32p]-ATP addition measured after 20 mins by immunoprecipitation based liquid scintillation spectroscopic analysis. The format is subcellular. In short, it runs like this: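 PI3K immunoprecipitated with anti-p85 polyclonal antibody and protein G–agarose from A549 lysate (2–4 mg/mL protein), washed, suspended in buffer C (100 mM NaCl, 20 mM Tris pH 7.5) with 200 μg/mL phosphatidylinositol; compound preincubated 5 min at 25 °C; reaction started with [γ-32P]ATP (20 μM final) and 20 mM MgCl2, run 20 min at 25 °C; PI3P separated by TLC, counted by scintillation; activity as % of no-compound cpm.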

Experiment [43] is described as follows: Residual PI3K activity in human A549 cell lysate at 1 uM preincubated with compound for 5 mins followed by [gamma-32p]-ATP addition measured after 20 mins by immunoprecipitation based liquid scintillation spectroscopic analysis relative to control. To be noted: A549, 25 min.
Experiment [44] has as its system A549. Kind of experiment: Irreversible inhibition of PI3K in human A549 cell lysate at 1 uM preincubated with compound for 5 mins followed by [gamma-32p]-ATP addition measured after 20 mins by immunoprecipitation based liquid scintillation spectroscopic analysis. To be noted: time 25.0 min. The experiment is classed as subcellular. In short, it runs like this:
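Class Ia PI3K was immunoprecipitated with anti-p85 antibody from A549 lysate and preincubated 5 min with compound at 1 μM. The mix was split: one aliquot washed four times (100 mM NaCl, 20 mM Tris pH 7.5), the other unwashed. Each aliquot was assayed with phosphatidylinositol 200 μg/mL, [γ-32P]ATP 20 μM final and MgCl2 20 mM final, 25 °C for 20 min. PI3P was separated by TLC, scraped and counted by scintillation, expressed as % of no-compound cpm.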

As for `COc1cccc2c1C(=O)c1c(O)c3c(c(O)c1C2=O)C[C@@](O)(C(=O)CO)C[C@@H]3O[C@H]1C[C@H](N)[C@H](O)[C@H](C)O1` [DOXORUBICIN], the T/C at 12 mg/kg in experiment [1] is 24%.
As for `O=c1[nH]cc(F)c(=O)[nH]1` [FLUOROURACIL], the inhibition in vivo at 50 mg/kg in experiment [2] was determined as 68.3%.
With `CCc1c2c(nc3ccc(OC(=O)N4CCC(N5CCCCC5)CC4)cc13)-c1cc3c(c(=O)n1C2)COC(=O)[C@]3(O)CC` [IRINOTECAN], in [3], the T/C at 100 mg/kg was 96%.
As for `O=c1cc(N2CCOCC2)oc2c(-c3ccccc3)cccc12` [LY-294002], the GI50 in experiment [4] was 8.71 µM; in experiment [5], 5.01 µM; in experiment [6], 3.98 µM; in [7], 5.37 µM; in experiment [8], 15.5 µM; in experiment [9], 6.61 µM. The GI50 in [10] was 3.24 µM; in experiment [11], 3.09 µM; in experiment [12] it was 2.57 µM; in [13] it was 2.57 µM; in experiment [14] it was 10.5 µM; in experiment [15], 15.5 µM. The GI50 is 15.1 µM in experiment [16]; 9.77 µM in experiment [17]; 15.1 µM in experiment [18]; 16.6 µM in experiment [19]; 4.37 µM in experiment [20]; 3.24 µM in experiment [21]. Further, the GI50 was 17 µM in experiment [22]; 6.03 µM in experiment [23]; 6.03 µM in experiment [24]; 2.95 µM in experiment [25]; 6.17 µM in [26]; 5.75 µM in experiment [27]. Moreover, the GI50 is 4.27 µM in [28]; 8.13 µM in experiment [29]; 10 µM in experiment [30]; 14.1 µM in experiment [31]; 5.5 µM in experiment [32]; 10 µM in experiment [33]. The GI50 in experiment [34] is 20.9 µM; in experiment [35], 10.5 µM; in experiment [36], 24 µM; in [37], 24.5 µM; in [38], 7.08 µM; in experiment [39], 18.2 µM. In addition, the GI50 in [40] is 10 µM; in [41], 1.78 µM. The IC50 in experiment [42] stood at 0.79 µM. In [43], the level, % of control at 1 µM was found to be 44.6%.
`COC[C@H]1OC(=O)c2coc3c2[C@@]1(C)C1=C(C3=O)[C@@H]2CCC(=O)[C@@]2(C)C[C@H]1OC(C)=O` [WORTMANNIN]: in experiment [42], the IC50 turned out to be 0.011 µM. In experiment [44], the inhibition entry is “Active”.
